Results taken from ChEMBL document CHEMBL4342467, “Discovery of a Novel Dual-Target Inhibitor of ERK1 and ERK5 That Induces Regulated Cell Death to Overcome Compensatory Mechanism in Specific Tumor Types” (J Med Chem, 2020).
Activity calls are given as the source filed them. No cut-off for these calls is given here.

What was measured:
[1] = molecular target: Mitogen-activated protein kinase; ERK1/ERK2 (Homo sapiens) (UniProt P27361+P28482); test: Inhibition of ERK1/2 in human MKN74 cells assessed as reduction in ERK1/2 phosphorylation at T202/Y204 residue at 0.5 uM measured up to 24 hrs by Western blot analysis; type: cell-based
[2] = Effect on Ras/Raf/MEK/ERK signaling in human MKN74 cells assessed as change in JNK expression at 0.5 uM measured up to 24 hrs by Western blot analysis; type: cell-based
In short: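 MKN-74 cells exposed to 0.5 μM for 0, 6, 12 and 24 h. Ras, Raf, p-MEK1/2, MEK1/2, p-JNK, JNK, p-p38 and p38 immunoblotted, with GAPDH as loading control.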

MKN-74 [3] = test: Induction of autophagy in human MKN74 cells assessed as increase in LC3-2 expression at 0.5 uM measured up to 24 hrs by Western blot analysis; type: functional, cell-based
In short: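 MKN-74 cells treated with 0.5 μM; LC3 (LC3-II) and p62 levels analyzed by immunoblotting.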

MKN-74 [4] = test: Cytotoxicity against human MKN74 cells harboring siRNA assessed as reduction in cell viability at 0.5 uM by MTT assay; type: functional, cell-based
In short: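 MKN-74 cells transfected with ATG5-specific or negative-control siRNA for the indicated times, then treated with 0.5 μM. Viability read by MTT assay.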

[5] = Half life in Sprague-Dawley rat at 1 mg/kg, iv by LC-MS analysis; type: ADME, organism-based; details: in vivo
In short: (§1)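 Rats, two groups of 3; single i.v. dose 1 mg/kg or oral dose 10 mg/kg. Plasma concentration-time profiles used to derive T1/2, Tmax, Cmax, AUC0-t, AUC0-∞ and oral bioavailability. Data from triplicate testing, ± standard deviation.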

[6] = Cmax in Sprague-Dawley rat at 1 mg/kg, iv by LC-MS analysis; type: ADME, organism-based; parameters: dose 1 mg/kg, route intravenous; details: in vivo; in short: as §1

Chain of Mitogen-activated protein kinase; ERK1/ERK2 (Homo sapiens) (P27361 whole entry, looked up): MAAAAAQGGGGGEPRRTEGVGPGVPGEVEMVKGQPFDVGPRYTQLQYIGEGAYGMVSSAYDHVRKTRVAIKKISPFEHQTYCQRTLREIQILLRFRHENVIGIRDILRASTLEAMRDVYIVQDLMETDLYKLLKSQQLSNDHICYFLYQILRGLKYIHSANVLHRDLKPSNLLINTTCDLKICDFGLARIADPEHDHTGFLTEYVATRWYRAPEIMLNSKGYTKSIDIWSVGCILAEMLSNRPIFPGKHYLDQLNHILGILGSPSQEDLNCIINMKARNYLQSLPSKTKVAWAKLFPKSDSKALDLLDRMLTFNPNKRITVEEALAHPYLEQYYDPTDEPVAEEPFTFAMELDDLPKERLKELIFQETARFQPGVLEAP
Chain of Mitogen-activated protein kinase; ERK1/ERK2 (Homo sapiens) (P28482 whole entry, looked up): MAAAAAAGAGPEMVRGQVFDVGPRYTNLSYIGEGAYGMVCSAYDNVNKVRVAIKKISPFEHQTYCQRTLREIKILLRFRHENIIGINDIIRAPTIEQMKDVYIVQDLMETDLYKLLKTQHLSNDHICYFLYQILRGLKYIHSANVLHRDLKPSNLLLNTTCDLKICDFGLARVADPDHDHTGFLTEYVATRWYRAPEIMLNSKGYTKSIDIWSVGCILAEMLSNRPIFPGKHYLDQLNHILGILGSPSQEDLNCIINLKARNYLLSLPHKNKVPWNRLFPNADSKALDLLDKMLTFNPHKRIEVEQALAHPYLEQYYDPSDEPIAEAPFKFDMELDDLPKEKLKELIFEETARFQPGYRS

NC(=O)c1c(NC(=O)c2ccccc2Cl)sc2c1CCN(C(=S)Nc1ccccc1Cl)C2
inhibition [1]: Active
Activity [2]: inactive
Activity (MKN-74 [3]): Active
Activity (MKN-74 [4]): Active
half-life [5]: 57 min
Cmax [6]: 1890 ng/mL
